Compounds with a hit are over-represented: about 7.2% of the library has one in this group of screens.
HEK293 NFkB inh = inhibitors of PMA/ionomycin-induced NF-kB reporter, primary screen, antigen receptor NF-kB inhibitor project, cell-based, HEK-293 luciferase reporter, luminescence; HEK-293 NF-kB luciferase reporter; inhibition, % at 3 µM; actives 0.21% (n = 62,000); AID 465, 2006;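 active = inhibition above the mean of all tested compounds plus 3 SD, cut at about 40% in these data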;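 also: 0% = stimulated DMSO wells and 100% = 10 µM reference inhibitor 5653914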
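System: NF-kB luciferase reporter HEK-293 cells | Replication: Single test | Control set: DMSO vs reference inhibitor | Evaluation: % inhibition | Schedule: 1 h pretreatment, 16 h stimulation, 37 °C | Probe or stimulus: PMA with ionomycin | Compound dosing: One dose, 3 µM | Detection: Luciferase luminescence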
D1 allo mod = D1 CRE-luciferase signal change, two-sided – cell-based, HEK293 D1, dopamine EC30, D1 allosteric modulator project, primary screen. D(1A) dopamine receptor (Homo sapiens), P21728. dopamine EC30 potentiation; actives deviate in either direction. B-score at 10 µM. actives 5.9% (n = 58,000). AID 641, 2007;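 active = luminescence count or its row- and column-corrected plate score outside the 99.7% band of the plate's sample wells, on either side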
BAP1 block = inhibitors of BAP1 deubiquitinase, primary screen, biochemical, Ub-AMC fluorescence, kinetic; actives 0.48% (n = 72,000); calls only at 20 µM; Ubiquitin carboxyl-terminal hydrolase BAP1 (Homo sapiens), Q92560; recombinant BAP1, Ub-AMC hydrolysis fluorescence kinetic; stronger effect = lower value;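 active = activity remaining at or below 50% of control, provided the compound also passes the data quality filters; inactive = the rest, including low values that fail the filters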;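 also: 100% = DMSO wells rate and 0% = substrate alone blank rate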
M1 agonist = M1 muscarinic receptor agonists, primary screen, CHO-M1 cells, Fluo-4 calcium, agonist mode. Muscarinic acetylcholine receptor M1. Fluo-4 calcium fluorescence; stronger effect = higher value. actives 3% (n = 64,000). AID 626, 2007. B-score at 10 µM;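 active = fluorescence rise, raw or as B-score row- and column-corrected plate score, outside the 99.7% band of its plate's samples, either direction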
DAT uptake mod = changed hDAT dopamine uptake under cocaine IC80, either direction, primary screen, cocaine antagonist project, cell-based, LLC-PK1 hDAT, [14C]-dopamine uptake, MLSMR; Sodium-dependent dopamine transporter (Homo sapiens), Q01959; LLC-PK1 hDAT cells, [14C]-dopamine uptake with cocaine IC80; actives deviate in either direction; B-score at 10 µM; actives 1.3% (n = 110,000);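 active = Z score or B-score, a plate-position-corrected score, falls beyond the plate's 99.7% confidence bounds, in either direction; inactive = both scores lie inside the 99.7% bounds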;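 also: scored against the spread of the other compound wells on the same plate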
M1 antagonist = antagonists of rat M1 muscarinic receptor; B-score at 10 µM; Muscarinic acetylcholine receptor M1 (Rattus norvegicus), P08482; CHO-M1 cells, Fluo-4 calcium, ACh EC80 antagonist mode; stronger effect = lower value; actives 3.4% (n = 64,000);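 active = calcium fluorescence response, raw or row-and-column corrected B-score, differing from the plate sample mean either way at a set confidence level, mostly lower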
M1 ag confirm = rat M1 muscarinic receptor agonists, confirmation, CHO-M1 cells, Fluo-4 calcium, duplicate retest | fluorescence change (max-min) at 10 µM | shares compounds with M1 agonist | Fluo-4 calcium fluorescence, agonist mode; actives lie on both sides | actives 19% (n = 1,700);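 active = fluorescence change differs from the solvent-only DMSO control mean at a set confidence level in both duplicate runs; inconclusive = differs from solvent-only control mean in just one of two runs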;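 also: an EC20 dose of acetylcholine follows compound addition during the same imaging run; raw fluorescence intensity difference in instrument units with no normalization to controls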
M4 ag counter = agonist activity at rat M4 receptor, confirmation, counter-screen for M1 allosteric modulator project, cell-based, agonist mode. shares compounds with M1 agonist. CHO M4/Gqi5 cells, Fluo-4 calcium fluorescence; actives lie on both sides. fluorescence change (max-min) at 10 µM. actives 9% (n = 1,700). AID 1741, 2009;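 active = fluorescence change differing from the plate's solvent-only control wells at 99.7% confidence in both duplicates, whether higher or lower; inconclusive = differs from solvent controls in only one of two duplicates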
Target sequence (P08485 whole entry, looked up): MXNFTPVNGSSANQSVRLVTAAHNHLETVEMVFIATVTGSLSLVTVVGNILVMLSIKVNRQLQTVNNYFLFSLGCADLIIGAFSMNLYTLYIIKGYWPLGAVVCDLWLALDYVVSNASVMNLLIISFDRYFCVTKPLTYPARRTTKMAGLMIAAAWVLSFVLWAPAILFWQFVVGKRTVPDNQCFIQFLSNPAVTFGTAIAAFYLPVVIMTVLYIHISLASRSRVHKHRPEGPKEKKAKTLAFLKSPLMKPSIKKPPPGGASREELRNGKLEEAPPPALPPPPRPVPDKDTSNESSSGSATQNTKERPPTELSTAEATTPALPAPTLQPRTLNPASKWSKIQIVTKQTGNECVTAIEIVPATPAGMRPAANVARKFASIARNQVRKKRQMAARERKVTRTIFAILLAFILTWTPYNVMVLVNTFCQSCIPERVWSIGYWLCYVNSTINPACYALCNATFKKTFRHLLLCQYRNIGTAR
The depositor's hits bear a star; i = inactive; ? = inconclusive; . = not tested or not shown.

SMILES	HEK293 NFkB inh	D1 allo mod	BAP1 block	M1 agonist	DAT uptake mod	M1 antagonist	M1 ag confirm	M4 ag counter
O=S(=O)(c1ccc(Oc2ncnc3scc(-c4ccccc4)c23)cc1)N1CCOCC1	24.8	.	.	7*	1.23	-0.443	?	?
Cc1cccc(Cn2cnc3c(nnn3Cc3ccc(F)cc3)c2=O)c1	7.6	1.51	i	-0.0284	0.243	-0.353	.	.
O=S(=O)(c1cccs1)N1CN(Cc2ccc(F)cc2)c2nc3ccccc3nc21	.	.	.	.	0.817	.	.	.
N=c1nc(N2CCCCC2)cc(N)n1O	.	0.389	i	10.1*	-0.16	-0.316	-4.37	-26.4
O=C1CC(c2ccc(Cl)cc2)CC2=C1C(c1cccc(F)c1)Nc1ccccc1N2 (stereo not given)	.	.	i	.	.	.	.	.
CCOc1cc(C2C(C(=O)OCc3ccccc3)=C(C)NC3=C2C(=O)CC(c2ccccc2)C3)ccc1O (stereo not given)	.	.	i	.	.	.	.	.
COc1ccc(N2C(=O)CC(N3CCN(C(=O)c4ccccc4)CC3)C2=O)cc1 (stereo not given)	.	.	i	.	.	.	.	.
COc1ccc(OC)c(N(CC(=O)Nc2cccnc2)S(=O)(=O)c2ccc(C)cc2)c1	.	.	.	.	-1.12	.	.	.
Cn1cc(C(=O)c2ccccc2)cc1-c1nc2ccccc2n1C	-1.1	-0.0185	i	6.55*	2.6*	-0.627	-2.99	-6.84
Cc1ccc(O)c(NC(=O)c2cccc(NC(=O)c3ccco3)c2)c1	10.5	.	i	2.57*	0.0375	0.682	-25.8*	-53.4
CC(C)N(C(=O)CN(C#N)c1nc(N(C)C)nc(N(C)C)n1)c1ccccc1	25.4	0.737	i	-3.23*	-1.54	-0.701	-10.6	-14.4
CCOC(=O)c1cc2c(=O)n3ccccc3nc2n(CCOC)c1=NC(=O)c1ccncc1	3.9	0.725	.	2.18*	0.63	0.0688	-12	-33.5
O=c1[nH]c(SCc2ccccc2Cl)nc2c1CCC2	19.1	0.758	.	0	0.139	0.0326	.	.
O=C(c1ccco1)N1CCN(C(=O)c2cc(-c3ccccn3)nc3ccccc23)CC1	23.0	0.668	i	3.28*	-1.16	0.458	?	-74.2
COC(=O)C1=C(N)Oc2cc(N(C)C)ccc2C1c1ccccc1OC (stereo not given)	27.7	0.537	i	10*	-0.561	-0.703	17.7	-19.5
Cc1cccc(Cn2cnc3c(nnn3Cc3ccccc3F)c2=O)c1	10.7	-0.142	i	10.8*	0.16	-2.69*	-34.2*	-72.2
Cc1cccc(-c2nnc(NC(=O)C(F)(F)F)s2)c1	.	.	i	.	.	.	.	.
CC(C)(C)NC(=O)c1cc2nc3c(c(C(F)(F)F)n2n1)CCc1ccccc1-3	.	.	i	.	.	.	.	.
O=[N+]([O-])c1cccc(S(=O)(=O)N2CCN(c3ccc(Cl)cc3[N+](=O)[O-])CC2)c1	.	.	i	.	.	.	.	.
N#Cc1c(N)sc(=S)c2c1CCCCC2	.	.	i	13.3*	-0.353	-0.935	2.22	-10.1
CN1CCN(C(=O)c2cc(-c3ccccc3)on2)CC1	8.5	-0.0574	i	0	-0.00506	0.025	.	.
CCN=c1sc(C(=O)NCCc2ccccc2)cc(=O)n1CC	11.9	.	i	12.1*	-0.0218	-2.94*	-7.17	-14.9
CC(C)(C)C(=O)Nc1sc2c(c1C#N)CCCCC2	.	.	.	.	-1.18	.	.	.

Screening results: PubChem, several laboratories
